Results: ChEMBL document CHEMBL3044673, “Design, synthesis and insecticidal activity of novel phenylpyrazoles containing a 2,2,2-trichloro-1-alkoxyethyl moiety” (2010)

Columns and labels:
Format in all cases: functional
[1] = test system: Culex pipiens pallens; assay: Insecticidal activity against Culex pipiens pallens (mosquito) assessed as insect mortality at 5 ug/kg measured 1 day post compound treatment; settings: 24 h
Procedure, shortened: (§1)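 Fourth-instar Culex pipiens pallens larvae, 20 per test, were laboratory-reared and placed in 100 mL of test solution made by adding 1 mL of compound dilution to 99 mL of water. Tests were held at 25±1 °C, percentage mortality was scored 1 day after treatment, and each test was run three times.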

[2] = test system: Plutella xylostella; assay: Insecticidal activity against Plutella xylostella (diamondback moth) grown on compound pre-treated fresh cabbage leaves assessed as insect mortality at 200 mg/kg measured 3 days post compound treatment by leaf-dip method
Procedure, shortened: (§2)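 Leaf-dip stomach-toxicity assay on laboratory-reared diamondback moth. Test solutions came from a 200 mg L^-1 stock in dimethylformamide, diluted with water containing TW-20. Control leaves were treated with water and dimethylformamide. Tests were held at 25±1 °C, percentage mortality was scored 3 days after treatment, and each treatment was run three times.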

[3] = test system: Aphis craccivora; assay: Insecticidal activity against Aphis craccivora (cowpea aphid) infested tender soybean shoots exposed to 25 mg/kg test compound solution assessed as insect mortality measured 24 hr post compound treatment
Procedure, shortened: (§3)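 Soybean tender shoots carrying 60 aphids were dipped in test solutions. Solutions were made from a 200 mg L^-1 stock in dimethylformamide, diluted with water containing TW-20. Insects were laboratory-reared, tests were held at 25±1 °C, and mortality was scored.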

[4] = test system: Plutella xylostella; assay: Insecticidal activity against Plutella xylostella (diamondback moth) grown on compound pre-treated fresh cabbage leaves assessed as insect mortality at 25 mg/kg measured 3 days post compound treatment by leaf-dip method; settings: for mortality at 25 mg/kg: Plutella xylostella; procedure, shortened: as §2
[5] = test system: Plutella xylostella; assay: Insecticidal activity against Plutella xylostella (diamondback moth) grown on compound pre-treated fresh cabbage leaves assessed as insect mortality at 50 mg/kg measured 3 days post compound treatment by leaf-dip method; procedure, shortened: as §2
[6] = test system: Culex pipiens pallens; assay: Insecticidal activity against Culex pipiens pallens (mosquito) assessed as insect mortality at 50 ug/kg measured 1 day post compound treatment; settings: 24 h; procedure, shortened: as §1
[7] = test system: Plutella xylostella; assay: Insecticidal activity against Plutella xylostella (diamondback moth) grown on compound pre-treated fresh cabbage leaves assessed as insect mortality at 10 mg/kg measured 3 days post compound treatment by leaf-dip method; settings: for mortality at 10 mg/kg: Plutella xylostella; for mortality: 10 mg/kg; procedure, shortened: as §2
[8] = test system: Aphis craccivora; assay: Insecticidal activity against Aphis craccivora (cowpea aphid) infested tender soybean shoots exposed to 200 mg/kg test compound solution assessed as insect mortality measured 24 hr post compound treatment; procedure, shortened: as §3
[9] = test system: Culex pipiens pallens; assay: Insecticidal activity against Culex pipiens pallens (mosquito) assessed as insect mortality at 10 ug/kg measured 1 day post compound treatment; settings: 24 h; procedure, shortened: as §1
[10] = test system: Culex pipiens pallens; assay: Insecticidal activity against Culex pipiens pallens (mosquito) assessed as insect mortality at 100 ug/kg measured 1 day post compound treatment; settings: for mortality at 0.1 mg/kg: Culex pipiens, 24 h; procedure, shortened: as §1
[11] = test system: Aphis craccivora; assay: Insecticidal activity against Aphis craccivora (cowpea aphid) infested tender soybean shoots exposed to 100 mg/kg test compound solution assessed as insect mortality measured 24 hr post compound treatment; procedure, shortened: as §3
[12] = test system: Aphis craccivora; assay: Insecticidal activity against Aphis craccivora (cowpea aphid) infested tender soybean shoots exposed to 50 mg/kg test compound solution assessed as insect mortality measured 24 hr post compound treatment; procedure, shortened: as §3
[13] = test system: Plutella xylostella; assay: Insecticidal activity against Plutella xylostella (diamondback moth) grown on compound pre-treated fresh cabbage leaves assessed as insect mortality at 100 mg/kg measured 3 days post compound treatment by leaf-dip method; procedure, shortened: as §2
[14] = test system: Aphis craccivora; assay: Insecticidal activity against Aphis craccivora (cowpea aphid) infested tender soybean shoots exposed to 10 mg/kg test compound solution assessed as insect mortality measured 24 hr post compound treatment; settings: for mortality at 10 mg/kg: Aphis craccivora, 24 h; procedure, shortened: as §3
[15] = test system: Culex pipiens pallens; assay: Insecticidal activity against Culex pipiens pallens (mosquito) assessed as insect mortality at 25 ug/kg measured 1 day post compound treatment; settings: 24 h; procedure, shortened: as §1
[16] = test system: Aphis craccivora; assay: Insecticidal activity against Aphis craccivora (cowpea aphid) infested tender soybean shoots exposed to 2.5 mg/kg test compound solution assessed as insect mortality measured 24 hr post compound treatment; settings: for mortality at 2.5 mg/kg: Aphis craccivora, 24 h; procedure, shortened: as §3
[17] = test system: Plutella xylostella; assay: Insecticidal activity against Plutella xylostella (diamondback moth) grown on compound pre-treated fresh cabbage leaves assessed as insect mortality at 5 mg/kg measured 3 days post compound treatment by leaf-dip method; settings: for mortality at 5 mg/kg: Plutella xylostella; for mortality: 5 mg/kg; procedure, shortened: as §2
[18] = test system: Aphis craccivora; assay: Insecticidal activity against Aphis craccivora (cowpea aphid) infested tender soybean shoots exposed to 5 mg/kg test compound solution assessed as insect mortality measured 24 hr post compound treatment; settings: for mortality at 5 mg/kg: Aphis craccivora, 24 h; for mortality: 5 mg/kg; procedure, shortened: as §3
[19] = test system: Plutella xylostella; assay: Insecticidal activity against Plutella xylostella (diamondback moth) grown on compound pre-treated fresh cabbage leaves assessed as insect mortality at 2.5 mg/kg measured 3 days post compound treatment by leaf-dip method; procedure, shortened: as §2

Row | Compound | mortality at 200 mg/kg [2] | mortality at 25 mg/kg [3] | mortality at 25 mg/kg [4] | mortality at 50 mg/kg [5] | mortality at 0.05 mg/kg [6] | mortality at 10 mg/kg [7] | mortality at 200 mg/kg [8] | mortality at 0.01 mg/kg [9] | mortality at 0.1 mg/kg [10] | mortality at 100 mg/kg [11] | mortality at 50 mg/kg [12] | mortality at 100 mg/kg [13] | mortality at 10 mg/kg [14] | mortality at 0.025 mg/kg [15] | mortality at 2.5 mg/kg [16] | mortality at 5 mg/kg [17] | mortality at 5 mg/kg [18] | mortality at 2.5 mg/kg [19] | mortality [10] | other results
1 | CCOC(Nc1c(SCC)c(C#N)nn1-c1c(Cl)cc(C(F)(F)F)cc1Cl)C(Cl)(Cl)Cl (centres undefined) | 100% | 35% | 44% | 96% | 100% | 18% | 90% | 100% | 100% | 86% | 75% | 100% | 0% | 100% |  |  |  |  |  | mortality at 0.005 mg/kg [1]: 0%
2 | CSc1c(C#N)nn(-c2c(Cl)cc(C(F)(F)F)cc2Cl)c1NC(OCCCl)C(Cl)(Cl)Cl (centres undefined) | 100% | 98% | 100% | 100% | 100% | 100% | 100% | 100% | 100% | 100% | 100% | 100% | 73% | 100% | 62% | 87% | 69% | 62% |  | mortality at 0.005 mg/kg [1]: 20%
3 | CSc1c(C#N)nn(-c2c(Cl)cc(C(F)(F)F)cc2Cl)c1NC(OCCF)C(Cl)(Cl)Cl (centres undefined) | 100% | 74% | 100% | 100% | 100% | 89% | 100% | 40% | 100% | 100% | 100% | 100% | 62% | 100% | 0% | 81% | 28% | 34% |  | 
4 | C[S+]([O-])c1c(C#N)nn(-c2c(Cl)cc(C(F)(F)F)cc2Cl)c1NC(OCCF)C(Cl)(Cl)Cl (stereo in doubt; 7d-1) |  |  |  |  |  |  |  |  |  |  |  |  |  |  |  |  |  |  | 20% | mortality ([4]; 25 mg/kg): 92%; mortality [7]: 77%; mortality ([16]; 2.5 mg/kg): 43%; mortality [17]: 56%; mortality [18]: 72%
5 | C[S+]([O-])c1c(C#N)nn(-c2c(Cl)cc(C(F)(F)F)cc2Cl)c1NC(OCCF)C(Cl)(Cl)Cl (stereo in doubt; 7d-2) | 100% | 100% | 89% | 100% |  | 76% | 100% |  |  | 100% | 100% | 100% | 100% |  | 46% | 54% | 70% | 0% | 50% | 
6 | C[S+]([O-])c1c(C#N)nn(-c2c(Cl)cc(C(F)(F)F)cc2Cl)c1NC(OCCCl)C(Cl)(Cl)Cl (stereo in doubt; 7e-1) |  |  |  |  | 40% |  |  |  |  |  |  |  |  |  |  |  |  |  | 100% | mortality [7]: 81%; mortality [17]: 60%; mortality [18]: 61%; mortality ([14]; 10 mg/kg): 96%
7 | C[S+]([O-])c1c(C#N)nn(-c2c(Cl)cc(C(F)(F)F)cc2Cl)c1NC(OCCCl)C(Cl)(Cl)Cl (stereo in doubt; 7e-2) | 100% | 100% | 100% | 100% |  | 79% | 100% |  |  | 100% | 100% | 100% | 100% |  | 0% | 56% | 68% | 0% | 50% | 
